A selection: hits, their analogues and other compounds. The true share with any hit is near 6.1%.
Yeast life ext: extends the lifespan of yeast. inhibition of the nicotinamide effect, % at 10 µM. 0.68% of 130,000 active. S. cerevisiae growth with nicotinamide, OD615; deaD strain in restrictive glucose medium;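 active = inhibition above a set limit, placed 3 SD over the median of all compounds, cut at about 26% in these data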;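 note: 0% = nicotinamide-treated wells and 100% = cells grown without nicotinamide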
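System: Modified budding yeast, DeaD strain | Buffer or medium: Restrictive glucose medium | Also added: 1.5 mM nicotinamide | Doses: 10 µM single point, 0.25% DMSO | Schedule: 48 h compound exposure at 30 °C, humidified | Detection: Absorbance at 615 nm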
RAM network inh: blocks the yeast RAM network | S. cerevisiae dse1pr::URA3 reporter, 5-FOA growth OD615, 2 d; analog-sensitive cbk1-as2 kinase mutant strain | inhibition, % at 50 µM | 1.8% of 190,000 active | AID 868;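 active = inhibition above a set limit, 3 SD over mean compound inhibition, cut at about 8.4% in these data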;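 note: 0% = DMSO-only wells with no growth and 100% = 10 µM 1-NA-PP1 full growth; inhibition rescues growth on 5-FOA so higher OD means more RAM inhibition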
DAT uptake mod: changed human dopamine transporter uptake under cocaine IC80; Q01959; LLC-PK1 hDAT cells, [14C]-dopamine uptake with cocaine IC80; actives deviate in either direction; B-score at 10 µM; 1.3% of 110,000 active;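 active = Z score or B-score, a plate-position-corrected score, falls beyond the plate's 99.7% confidence bounds, in either direction; inactive = both scores lie inside the 99.7% bounds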;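 note: scored against the spread of the other compound wells on the same plate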
Target sequence (Q01959 whole entry, looked up): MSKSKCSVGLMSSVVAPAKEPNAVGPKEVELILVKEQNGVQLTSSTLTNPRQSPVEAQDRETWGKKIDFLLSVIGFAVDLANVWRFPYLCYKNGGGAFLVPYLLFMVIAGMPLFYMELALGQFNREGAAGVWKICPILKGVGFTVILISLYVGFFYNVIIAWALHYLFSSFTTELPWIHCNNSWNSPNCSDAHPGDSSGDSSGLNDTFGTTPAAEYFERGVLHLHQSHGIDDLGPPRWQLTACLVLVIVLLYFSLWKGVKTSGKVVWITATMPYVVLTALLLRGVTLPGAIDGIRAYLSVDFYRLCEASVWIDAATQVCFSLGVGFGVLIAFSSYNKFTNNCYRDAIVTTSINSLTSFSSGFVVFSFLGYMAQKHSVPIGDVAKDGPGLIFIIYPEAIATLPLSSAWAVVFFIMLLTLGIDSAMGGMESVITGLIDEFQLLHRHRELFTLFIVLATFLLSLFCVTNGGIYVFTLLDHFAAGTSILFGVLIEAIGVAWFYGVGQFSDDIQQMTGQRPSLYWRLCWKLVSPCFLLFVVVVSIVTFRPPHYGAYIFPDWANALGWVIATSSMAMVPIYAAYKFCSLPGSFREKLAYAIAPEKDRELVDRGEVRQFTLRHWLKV
BB579 growth dn: yeast BB579 growth reduction in restrictive medium. S. cerevisiae BB579 growth, OD615, 48 h. inhibition, % at 10 µM. 0.51% of 140,000 active. AID 804;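 active = inhibition above a set limit, 3 SD over the mean compound inhibition, cut at about 44% in these data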
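controls = amphotericin B 10 µg/mL, positive | assay system = DeaD yeast strain BB579 | schedule = 48 h compound exposure at 30 °C after 4 h preincubation | detection = OD615 turbidity measurement | medium = restrictive CSMM-D medium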
WT yeast gro inh: growth inhibition of WT yeast, mitochondrial fusion screen; mitochondrial fusion phenotypic screen, WT strain; inhibition, % at 10 µM; 2.1% of 190,000 active; in the data active = inhibition above about 58%; tested in S. cerevisiae
Measles CPE: protection of cells from measles virus | AID 841 | 1.5% of 140,000 active | Measles virus-infected cells, CPE protection, absorbance | protection (pct of control), % at 4 µM; in the data active = protection mostly above about 24%, no sharp cut-off; inactive = mostly below about 26%
Active calls of the source: *; . = no result shown.

SMILES	Yeast life ext	RAM network inh	DAT uptake mod	BB579 growth dn	WT yeast gro inh	Measles CPE
COC(=O)c1ccc(Cl)c(NC(=O)CN2CCN(Cc3ccccc3)CC2)c1	-5	0	0.71	-8	-14	36*
CCN(CC)S(=O)(=O)c1cc(NS(=O)(=O)c2cccc(Cl)c2Cl)ccc1C	20	10*	.	-25	-1	7
O=C(CN1C(=O)C(=O)N(Cc2ccccc2)C1=O)Nc1ccc(F)c(Cl)c1	.	2	.	.	-18	.
O=C(C1CCC1)N1CCC(c2nc3c(nnn3Cc3c(F)cccc3Cl)c(=O)[nH]2)CC1	-9	3	2.8*	-39	-7	41*
CC(=O)c1ccc(Oc2ncnc3sccc23)c(CN2CCOCC2)c1	0	-1	-7.9*	-28	-20	25
O=C(Nc1ccccc1N1CCOCC1)c1cc(Br)c(Br)s1	.	4	.	.	17	.
CCc1cc(C(=O)OC)c(NC(=O)c2cc(Br)cs2)s1	-14	10*	-0.29	-33	23	9
CCC(C)(C)c1ccc2c(c1)C(=O)c1ccccc1C2=O	-6	1	.	-14	76*	12
NS(=O)(=O)c1ccc(N2N=C(c3ccccc3)CC2c2ccccc2)cc1 (stereo not given)	6	3	.	-30	72*	10
COc1ccc(/C=N/NC(N)=S)cc1OC(=O)c1cccc2ccccc12	-9	5	-0.26	-33	61*	2
CSc1nnc(-c2sccc2-n2cccc2)o1	.	1	.	.	-8	.
O=C(CCNC(=O)c1ccccc1Cl)Nc1ccc(Br)c(C(F)(F)F)c1	0	0	.	14	19	18
CCC(C)NC(=O)C1CCN(S(=O)(=O)c2cccc3cccnc23)CC1 (stereo not given)	-7	1	-1.1	49*	9	9
CCC(C)NCCOCCSc1ccc(Cl)cc1 (stereo not given)	-1	3	-0.28	-28	-8	52*
CCN1C(=O)[C@@H]2[C@H](C1=O)[C@@H]1CC(C(=O)OC)=C[C@@H](C(=O)OC)C3C1=C(C(=O)C3(CC)CC)[C@@H]2C (stereo not given in full)	.	.	-0.6	.	.	.
O=C(NCc1nnc(SCC(=O)N2CCC(Cc3ccccc3)CC2)o1)c1ccccc1F	0	2	0.0094	-17	1	30
Cc1cccc(OCCCOc2cccc3cccnc23)c1C	-28	0	-0.51	73*	6	3
CC(=O)/C(=C/N(C)C)Sc1ccc(C)cc1	6	-1	-0.19	-25	-8	2
NC(=O)Nc1ccc(F)cc1	-7	-1	-0.66	-53	0	70*
Cc1cc(C(=O)COc2ccccc2Cl)c(C)n1-c1ccc2c(c1)OCO2	-1	5	.	1	45	33*
S=C(Nc1ccc2nc(-c3ccccn3)c(-c3ccccn3)nc2c1)N1CCCCC1	.	0	.	.	1	.
Cc1sc(NC(=O)CN(Cc2ccc(F)cc2)C(=O)C(C)(C)C)c(C(N)=O)c1C	0	6	.	-14	-13	21
COc1ccc(/C=C/C(=O)N2CCN(c3ccccn3)CC2)c2ccccc12	.	1	.	.	62*	.
CCCOc1ccc(/C=N/Nc2cccc([N+](=O)[O-])c2)c(O)c1	-1	8.9*	.	-65	17	5
CC(=O)c1ccc(NC(=O)C(=O)c2cn(CC(=O)N3CCCCC3)c3ccccc23)cc1	-5	3	.	-33	3	5
SMILES	Yeast life ext	RAM network inh	DAT uptake mod	BB579 growth dn	WT yeast gro inh	Measles CPE
Cc1cc2ccc(C)c(C)c2nc1SCC(=O)c1cccs1	-7	8.6*	-1.2	-72	8	32*
Cc1onc(-c2ccccc2)c1-c1nc2ccccc2c(=O)o1	2	4	0.26	-9	4	16
Cc1ccc2nc(SCC(=O)Nc3nonc3N)[nH]c2c1	.	2	.	.	-1	.
Cc1ccc(C(C)C)c(OCC(=O)c2c(O)c3ccccc3oc2=O)c1	.	.	0.35	.	.	.
O=C(Nc1cnn(Cc2ccccc2)c1)NC12CC3CC(CC(C3)C1)C2	-9	2	0.89	17	4	23*
Cc1cccc(C(=O)Oc2csc(=S)n2C(=O)c2cccc(C)c2)c1	.	-1	-0.017	44*	-18	7
COc1cccc(C(=O)c2c[nH]c(C(=O)NCCCN3CCOCC3)c2)c1	.	4	.	.	1	.
CC/C(=C1/C(=O)CC(C)(C)C(C(=O)OC)C1=O)N1CCCC1 (stereo not given)	30*	1	0.23	-21	6	19
O=C(O)c1cc(-c2ccc(/C=C3/SC(=S)N(Cc4ccccc4)C3=O)o2)ccc1Cl	.	9.4*	.	.	60*	.
CCn1c(N2CCN(CC(=O)c3ccc(OC)cc3)CC2)nc2ccccc21	-7	-1	-7.6*	-33	0	3
C=CCSc1nc2sc3c(c2c(=O)n1CC=C)CCc1ccccc1-3	-1	-1	.	1	35	18
c1ccc(-c2nc(N3CCCCCC3)c3ccccc3n2)nc1	-15	0	2.1*	-34	-12	6
CCC1C(c2ccccc2)N(C)C(c2ccccc2)CC1(O)c1ccccc1 (stereo not given)	.	0	.	.	76*	.
COC(=O)CCC(=O)NNC(=O)c1ccc(Cl)cc1Cl	-18	0	-4.7*	-45	-4	16
COc1ccc(Cc2nc(C(=O)Nc3ccc(Cl)cc3)cs2)cc1	-14	8.8*	0.52	-64	54	5
CC(=O)Nc1ccc(-c2csc(NC(C)c3ccccc3)n2)cc1 (stereo not given)	.	2	.	.	6	.
CC(NC(=O)Nc1ccc(Cl)c(Cl)c1)C(c1ccccc1)N1CCOCC1 (stereo not given)	-10	0	.	-12	75*	1
CCN(c1ccccc1)S(=O)(=O)c1ccc(C(=O)Oc2ccc(C(C)=O)cc2)cc1	7	9.1*	.	-26	-3	12
COc1ccc(/C=N/NC(=O)c2cccc(COCC(F)(F)C(F)F)c2)cc1	-2	-1	.	-39	-5	9
CCOc1cc(/C=N/NC(=O)c2cc(-c3cccnc3)nc3ccccc23)ccc1O	.	5	.	.	-4	.
CC(=O)c1oc2ccccc2c1NC(=O)CCCN1C(=O)c2ccccc2C1=O	-6	3	0.98	-19	-13	6
Cc1ccc([N+](=O)[O-])cc1S(=O)(=O)n1ccnc1C	.	-1	.	.	4	.
CCCn1c(SCC(=O)Nc2sc(C)c(C)c2C(=O)OCC)nc2c1c(=O)n(C)c(=O)n2C	-5	2	0.3	-46	-42	31*
Cc1cccc2nc(C(F)(F)F)nc(=O)n12	-30	0	-0.081	-22	43	43*
CCOC(=O)Cc1csc(NC(=O)CCSc2ccccc2)n1	.	1	.	.	8	.
COc1cc([N+](=O)[O-])ccc1NC(=O)CCCOc1ccccc1	-9	2	.	-35	-30	2
N#C/C(C(=O)Oc1ccccc1)=C1/Nc2ccccc2-c2ccccc21	-20	2	1	-11	-37	4
CCC(Sc1nnnn1-c1ccccc1)C(=O)NC(C)c1ccccc1 (stereo not given)	2	0	-0.04	-38	13	34
O=C(CS(=O)(=O)c1ccccc1)N1CCc2ccccc21	.	2	.	.	-3	.
